Test results: article PMC5429141 (Nature structural & molecular biology, 2016)

Experiments:
[1] = molecular target: wild-type TrmD dimer (Escherichia coli, UniProt P0A873); assay: Fluorescence titration; format: binding, E. coli; settings: wild-type enzyme; room temperature; pH 8.0
Summary of the method: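 His-tagged enzyme expressed in E. coli SG13009 and purified by cobalt-affinity and MonoQ ion-exchange chromatography. Concentration was measured by Bradford against BSA and corrected for active dimer fraction. Increasing AdoMet was added to the dimer, and intrinsic Trp fluorescence quenching was followed with excitation at 295 nm and emission at 304–400 nm.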

[2] = system: EcTrmD Y115F; assay: Pre-steady-state methyl transfer kinetics, Y115F mutant; format: biochemical, E. coli; settings: Y115F relative to wild-type enzyme
[3] = system: EcTrmD G59A; assay: Pre-steady-state methyl transfer kinetics, G59A mutant; format: biochemical, E. coli; settings: G59A relative to wild-type enzyme
[4] = system: EcTrmD G141A; assay: Pre-steady-state methyl transfer kinetics, G141A mutant; format: biochemical, E. coli; settings: G141A relative to wild-type enzyme
[5] = system: EcTrmD H180*A; assay: Pre-steady-state methyl transfer kinetics, H180*A mutant; format: biochemical, E. coli; settings: H180*A relative to wild-type enzyme
[6] = system: EcTrmD D169*A; assay: Pre-steady-state methyl transfer kinetics, D169*A mutant; format: biochemical, E. coli; settings: D169*A relative to wild-type enzyme
[7] = system: EcTrmD D177*A; assay: Pre-steady-state methyl transfer kinetics, D177*A mutant; format: biochemical, E. coli; settings: D177*A relative to wild-type enzyme
[8] = system: EcTrmD G134A; assay: Pre-steady-state methyl transfer kinetics, G134A mutant; format: biochemical, E. coli; settings: G134A relative to wild-type enzyme
[9] = molecular target: wild-type EcTrmD (Escherichia coli, UniProt P0A873); format: biochemical, E. coli; settings: single turnover, 37 °C
[10] = system: EcTrmD Q90A; assay: Pre-steady-state methyl transfer kinetics, Q90A mutant; format: biochemical, E. coli; settings: Q90A relative to wild-type enzyme
[11] = system: EcTrmD Y86A; assay: Pre-steady-state methyl transfer kinetics, Y86A mutant; format: biochemical, E. coli; settings: Y86A relative to wild-type enzyme
[12] = system: EcTrmD Y136A; assay: Pre-steady-state methyl transfer kinetics, Y136A mutant; format: biochemical, E. coli; settings: Y136A relative to wild-type enzyme
[13] = system: EcTrmD P89A; assay: Pre-steady-state methyl transfer kinetics, P89A mutant; format: biochemical, E. coli; settings: P89A relative to wild-type enzyme
[14] = system: EcTrmD R154A; assay: Pre-steady-state methyl transfer kinetics, R154A mutant; format: biochemical, E. coli; settings: R154A relative to wild-type enzyme
[15] = system: EcTrmD E116A; assay: Pre-steady-state methyl transfer kinetics, E116A mutant; format: biochemical, E. coli; settings: E116A relative to wild-type enzyme
[16] = system: EcTrmD Y115A; assay: Pre-steady-state methyl transfer kinetics, Y115A mutant; format: biochemical, E. coli; settings: Y115A relative to wild-type enzyme
[17] = system: EcTrmD S170*A; assay: Pre-steady-state methyl transfer kinetics, S170*A mutant; format: biochemical, E. coli; settings: S170*A relative to wild-type enzyme
[18] = system: EcTrmD G55A; assay: Pre-steady-state methyl transfer kinetics, G55A mutant; format: biochemical, E. coli; settings: G55A relative to wild-type enzyme
[19] = system: EcTrmD P89W; assay: Pre-steady-state methyl transfer kinetics, P89W mutant; format: biochemical, E. coli; settings: P89W relative to wild-type enzyme
[20] = molecular target: TrmD Y115A dimer (Escherichia coli, UniProt P0A873, Y115A); format: binding, E. coli; settings: Y115 mutant; room temperature; pH 8.0
Chain of TrmD Y115A dimer (P0A873 whole entry Y115A): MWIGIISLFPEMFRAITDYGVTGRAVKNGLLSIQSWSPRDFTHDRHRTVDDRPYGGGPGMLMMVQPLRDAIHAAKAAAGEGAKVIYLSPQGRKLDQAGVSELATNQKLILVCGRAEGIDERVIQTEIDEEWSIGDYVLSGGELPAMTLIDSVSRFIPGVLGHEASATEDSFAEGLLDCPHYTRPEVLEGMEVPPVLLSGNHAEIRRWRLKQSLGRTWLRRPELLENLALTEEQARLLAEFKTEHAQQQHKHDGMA

Chain of wild-type EcTrmD (P0A873 whole entry): as the sequence (P0A873 whole entry Y115A) above, with A115Y counted along it
Chain of wild-type TrmD dimer (P0A873 whole entry): as the sequence (P0A873 whole entry Y115A) above, with A115Y counted along it

C[S+](CC[C@H](N)C(=O)[O-])C[C@H]1O[C@@H](n2cnc3c(N)ncnc32)[C@H](O)[C@@H]1O (some centres unmarked) [AdoMet, S-adenosyl methionine]
binding stoichiometry of AdoMet per dimer [1]: two molecules of AdoMet per dimer | fold-change in Kd (AdoMet), effect on AdoMet binding [2]: 8.0 fold | fold-change in Kd (AdoMet), effect on AdoMet binding [3]: 3.2 fold | fold-change in Kd (AdoMet), decrease in AdoMet binding [4]: 32.2 fold | fold-change in Kd (AdoMet), decrease in AdoMet binding [5]: 4.4 fold | effect on AdoMet binding [6]: neither had an effect | fold-change in Kd (AdoMet), decrease in AdoMet binding [7]: 9.0 fold | fold-change in Kd (AdoMet), decrease in AdoMet binding [8]: 19.0 fold | kchem from enzyme titration of AdoMet [9]: 0.113 ± 0.003 s⁻¹ | fold-change in Kd (AdoMet), effect on AdoMet binding [10]: 1.2 fold | fold-change in Kd (AdoMet), effect on AdoMet binding [11]: 2.8 fold | fold-change in Kd (AdoMet), decrease in AdoMet binding [12]: 8.4 fold | fold-change in Kd (AdoMet), effect on AdoMet binding [13]: 2.6 fold | effect on AdoMet binding [14]: neither had an effect | fold-change in Kd (AdoMet), effect on AdoMet binding [15]: 6.0 fold | fold-change in Kd (AdoMet), effect on AdoMet binding [16]: 6.3 fold | fold-change in Kd (AdoMet), decrease in AdoMet binding [17]: 2.6 fold | fold-change in Kd (AdoMet), effect on AdoMet binding [18]: 12.8 fold | fold-change in Kd (AdoMet), effect on AdoMet binding [19]: 23 fold | binding stoichiometry of AdoMet per dimer [20]: two molecules of AdoMet per dimer
